Compounds with a hit are over-represented: about 2.5% of the library has one in this group of screens.
E-sel inducer – induces E-selectin expression in human endothelial cells; P16581; actives 0.37% (n = 260,000); HUVEC E-selectin immunofluorescence imaging; normalized: neutral wells 0, TNF-alpha wells 100; activation, % at 7.58 µM;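 active = mean E-selectin-positive cell signal at least 10% of the positive control, reached in at least 60% of replicates, without over 20% cell loss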
Target sequence (P16581 whole entry, looked up): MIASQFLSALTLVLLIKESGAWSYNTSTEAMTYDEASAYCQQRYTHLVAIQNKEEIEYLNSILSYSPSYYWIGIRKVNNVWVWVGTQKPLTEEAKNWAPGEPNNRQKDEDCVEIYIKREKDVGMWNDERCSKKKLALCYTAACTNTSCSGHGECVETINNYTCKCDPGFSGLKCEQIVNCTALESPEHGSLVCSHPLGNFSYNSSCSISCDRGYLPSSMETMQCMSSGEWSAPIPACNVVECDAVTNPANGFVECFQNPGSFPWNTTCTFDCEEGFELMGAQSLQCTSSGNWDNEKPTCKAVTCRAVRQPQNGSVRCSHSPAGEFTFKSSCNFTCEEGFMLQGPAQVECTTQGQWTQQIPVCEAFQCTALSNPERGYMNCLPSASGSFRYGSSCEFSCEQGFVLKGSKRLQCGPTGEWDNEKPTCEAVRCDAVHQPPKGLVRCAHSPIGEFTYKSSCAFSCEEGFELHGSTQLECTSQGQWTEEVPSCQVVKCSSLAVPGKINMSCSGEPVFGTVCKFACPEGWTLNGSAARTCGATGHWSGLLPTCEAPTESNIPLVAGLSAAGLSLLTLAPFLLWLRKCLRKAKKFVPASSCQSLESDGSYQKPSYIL
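Test system – human umbilical vein endothelial cells (HUVEC), E-selectin induction · Input – 3,000 HUVEC seeded per well · Buffer or medium – EGM-2, gelatin · Compound dosing – single-point compound dose · Detection – immunofluorescence imaging · Measure – percent E-selectin-positive cells · Controls – TNF-alpha high, DMSO low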
ERAP1 HTS inh – blocks human ERAP1 aminopeptidase activity; recombinant ERAP1, Leu-AMC fluorescence, 60 min; actives 0.15% (n = 340,000); Q9NZ08; inhibition, % at 10.7 µM;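 active = mean replicate inhibition of at least 30%, or all replicates individually reaching that 30% level; inactive = mean below 30% and not every replicate reaching it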
SIRT5 inh – blocks human SIRT5 desuccinylation of peptide; Q9NXA8; Purified SirT5, succinyl-peptide AMC, trypsin-coupled fluorescence; inhibition, % at 15 µM; actives 1.1% (n = 330,000); in the data active = inhibition above about 15%
DENV2 CPE – DENV2-induced cell death inhibition; DENV2-infected cells, cytopathic effect rescue, plate reader; CPE inhibition, % at 9.99 µM; actives 1.7% (n = 350,000); in the data active = CPE inhibition above about 20%, passing the limit was not always enough; tested in BHK-21 cells
PglD inh – PglD (C. jejuni) enzyme inhibition; purified PglD enzyme, DTNB colorimetric CoA detection; inhibition, % at 12.5 µM; actives 0.098% (n = 360,000); AID 602405; in the data active = inhibition above about 16%, passing the limit was not always enough
Hits are given with their value.

Results for CN(C(=O)COC(=O)CCC(=O)c1ccc(Cl)cc1)c1c(N)n(Cc2ccccc2)c(=O)[nH]c1=O ?
E-sel inducer: inactive; ERAP1 HTS inh: inactive; SIRT5 inh: inactive; DENV2 CPE: inactive; PglD inh: inactive

What do the screens show for `CCN(CC)Cc1c(O)ccc2cc(-c3nc4ccccc4n3C)c(=O)oc12`?
ERAP1 HTS inh: 91; SIRT5 inh: inactive; DENV2 CPE: inactive; PglD inh: inactive

Results for CC(C)OC(=O)N(C)C[C@H]1OCc2cn(nn2)CCCC(=O)N([C@@H](C)CO)C[C@H]1C ?
E-sel inducer: inactive; ERAP1 HTS inh: inactive; SIRT5 inh: inactive; DENV2 CPE: inactive; PglD inh: inactive

Results for COCC#Cc1ccc2c(c1)O[C@@H](CN(C)C(=O)Nc1ccccc1F)[C@@H](C)CN([C@H](C)CO)S2(=O)=O ?
E-sel inducer: inactive; ERAP1 HTS inh: inactive; SIRT5 inh: inactive; DENV2 CPE: inactive; PglD inh: inactive

What do the screens show for `Cc1cccc(C)c1NC(=O)CS(=O)CC(=O)NC1CCCc2ccccc21` (stereo not drawn)?
PglD inh: inactive

What do the screens show for `Cc1ccc(C(=O)Nc2ccc3c(c2)CCC3)cc1S(=O)(=O)N1CCOCC1`?
E-sel inducer: inactive; ERAP1 HTS inh: inactive; SIRT5 inh: inactive; DENV2 CPE: inactive; PglD inh: inactive

Results for CC(=O)Nc1cccc(NC(=O)CSc2ncc(C(=O)Nc3ccc(F)cc3)c(=O)n2C)c1 ?
E-sel inducer: inactive; ERAP1 HTS inh: inactive; SIRT5 inh: inactive; DENV2 CPE: inactive; PglD inh: inactive

What do the screens show for `CCC[C@@H](CN1CCC[C@H]1CN1C(N)=NC[C@@H]1Cc1ccccc1)N1C[C@@H](Cc2ccccc2)N(CCc2ccc(Cl)c(Cl)c2)C1=N`?
E-sel inducer: inactive; ERAP1 HTS inh: inactive; DENV2 CPE: inactive; PglD inh: inactive

How did C[C@H](CO)N1C[C@H](C)[C@H](CN(C)Cc2ccc(C(F)(F)F)cc2)OCCCC[C@H](C)Oc2ccc(NS(=O)(=O)c3ccc(F)cc3)cc2C1=O do in these assays?
E-sel inducer: inactive; ERAP1 HTS inh: inactive; SIRT5 inh: 17; DENV2 CPE: inactive; PglD inh: inactive

How did O=C(Nc1ccc(-c2ccccc2)cc1)c1ccc2c(c1)S(=O)(=O)c1ccccc1C2=O do in these assays?
E-sel inducer: inactive; ERAP1 HTS inh: inactive; SIRT5 inh: inactive; DENV2 CPE: inactive; PglD inh: inactive

Results for Cc1ccccc1C(=O)Nc1ccnn1C1CCN(C2CCSCC2)CC1 ?
E-sel inducer: inactive; ERAP1 HTS inh: inactive; SIRT5 inh: inactive; DENV2 CPE: inactive; PglD inh: inactive

What do the screens show for `C[C@H](CO)N1C[C@H](C)[C@H](CN(C)Cc2ccccn2)Oc2cc(C#C[C@@H](C)O)ccc2S1(=O)=O`?
E-sel inducer: inactive; ERAP1 HTS inh: inactive; SIRT5 inh: inactive; DENV2 CPE: inactive; PglD inh: inactive

What do the screens show for `O=C(Cn1c2[n+](c3ccccc31)CC(O)CS2)c1ccccc1` (stereo not drawn)?
ERAP1 HTS inh: inactive; SIRT5 inh: inactive; DENV2 CPE: 58

What do the screens show for `Cc1ccc(C)c(/C(O)=C2/C(=O)C(=O)N(CCN3CCOCC3)C2c2ccco2)c1` (stereo not drawn)?
PglD inh: inactive

Results for C[C@H](CO)N1C[C@H](C)[C@H](CN(C)C(=O)c2ccccc2)OCCCC[C@H](C)Oc2ccc(NC(=O)CCCCCC(=O)Nc3ccccc3N)cc2C1=O ?
ERAP1 HTS inh: inactive; SIRT5 inh: inactive; DENV2 CPE: inactive; PglD inh: inactive

Results for C[C@@H]1CN([C@@H](C)CO)C(=O)c2cc(NC(=O)CCC(F)(F)F)ccc2O[C@@H]1CN(C)C(=O)Nc1ccc2c(c1)OCO2 ?
E-sel inducer: inactive; ERAP1 HTS inh: inactive; SIRT5 inh: inactive; DENV2 CPE: 31; PglD inh: inactive

How did CC(C)(C)C(=O)c1c(N)[nH]c(C(=O)c2ccccc2)c1-c1ccc(Br)cc1 do in these assays?
E-sel inducer: inactive; ERAP1 HTS inh: inactive; SIRT5 inh: 20; DENV2 CPE: inactive

What do the screens show for `O=C(O)c1ccc(NC2=C/C(=N/S(=O)(=O)c3ccccc3)c3ccccc3C2=O)cc1`?
ERAP1 HTS inh: inactive; SIRT5 inh: 41; DENV2 CPE: inactive

How did C[C@@H]1CN([C@@H](C)CO)C(=O)c2cc(C#CC3CC3)cnc2O[C@@H]1CN(C)C(=O)c1ccccc1 do in these assays?
E-sel inducer: 97.0; ERAP1 HTS inh: inactive; SIRT5 inh: inactive; DENV2 CPE: inactive; PglD inh: inactive

What do the screens show for `COc1ccc(-c2ccc3c(c2)[C@@H]2C[C@H](N(C)C(=O)C(C)(C)C)[C@H]([C@H](C)O)C(=O)N2CC3)cc1`?
E-sel inducer: inactive; ERAP1 HTS inh: inactive; SIRT5 inh: inactive; DENV2 CPE: 129; PglD inh: inactive

Results for COc1cccc(-c2ccc3c(c2)[C@@H]2[C@@H](CCN2C(=O)c2cccc(F)c2)[C@@H](CO)N3)c1 ?
E-sel inducer: inconclusive; ERAP1 HTS inh: inactive; SIRT5 inh: inactive; DENV2 CPE: 28; PglD inh: inactive

How did CCCNC(=O)N(C)C[C@H]1Oc2cc(C#C[C@H](C)O)ccc2S(=O)(=O)N([C@@H](C)CO)C[C@@H]1C do in these assays?
E-sel inducer: inactive; ERAP1 HTS inh: inactive; SIRT5 inh: 18; DENV2 CPE: inactive; PglD inh: inactive

What do the screens show for `COc1ccccc1N=C1SC(C(=O)Nc2cccc(Cl)c2Cl)C(N)=C1C(N)=O` (stereo not drawn)?
E-sel inducer: inactive; ERAP1 HTS inh: inactive; SIRT5 inh: 21; DENV2 CPE: inactive

How did C[C@@H]1CN([C@H](C)CO)C(=O)Cc2cc(NC(=O)Nc3ccc(C(F)(F)F)cc3)ccc2O[C@H]1CN(C)Cc1ccc(Oc2ccccc2)cc1 do in these assays?
E-sel inducer: 446; DENV2 CPE: inactive; PglD inh: inactive

How did O=C(C[C@H]1CC[C@@H](NC(=O)c2ccc(F)cc2)[C@@H](CO)O1)NCCc1ccncc1 do in these assays?
E-sel inducer: inactive; ERAP1 HTS inh: inactive; SIRT5 inh: inactive; DENV2 CPE: inactive; PglD inh: inactive

Results for CC(=O)N1CC2(C1)[C@H](c1ccc(-c3ccc(C#N)cc3)cc1)[C@@H](CO)N2C(=O)C1CC1 ?
E-sel inducer: inactive; ERAP1 HTS inh: inactive; SIRT5 inh: inactive; DENV2 CPE: 83.9

How did COc1cccc(S(=O)(=O)N[C@H]2C=C[C@H](CC(=O)NC3CCC3)O[C@H]2CO)c1 do in these assays?
E-sel inducer: inactive; ERAP1 HTS inh: inactive; SIRT5 inh: inactive; DENV2 CPE: inactive; PglD inh: inactive

What do the screens show for `COc1ccc(-c2ccc(NS(=O)(=O)c3ccc([N+](=O)[O-])cc3)cc2)nn1`?
ERAP1 HTS inh: inactive; SIRT5 inh: inactive; DENV2 CPE: inactive; PglD inh: inactive

Results for COc1ccc(CCn2c(C)cc(C(=O)COC(=O)c3ccc(O)cc3O)c2C)cc1 ?
ERAP1 HTS inh: inactive; SIRT5 inh: inactive; DENV2 CPE: inactive

What do the screens show for `CCOC(=O)C1(Cc2cccc(OC)c2)CCN(Cc2ccccc2)CC1`?
E-sel inducer: 33; ERAP1 HTS inh: inactive; SIRT5 inh: inactive; DENV2 CPE: inactive; PglD inh: inactive

What do the screens show for `CCS(=O)(=O)N1CC2(C1)[C@@H](c1ccccc1)[C@@H](CO)N2Cc1ccc(F)cc1`?
E-sel inducer: inactive; ERAP1 HTS inh: inactive; SIRT5 inh: inactive; DENV2 CPE: inactive

How did CCc1nc2ccc(C(=O)N3CCN(CC)CC3)cc2nc1CC do in these assays?
ERAP1 HTS inh: inactive; SIRT5 inh: inactive; DENV2 CPE: inactive; PglD inh: inactive

How did O=C1C=CC(=O)N1Cc1ccccn1 do in these assays?
E-sel inducer: inactive; ERAP1 HTS inh: inactive; SIRT5 inh: 21; DENV2 CPE: inactive; PglD inh: inactive

High-throughput results as filed in PubChem.
